Source: ChEMBL document CHEMBL1157145, “Cytotoxic activity of proflavine diureas: synthesis, antitumor, evaluation and DNA binding properties of 1',1''-(acridin-3,6-diyl)-3',3''-dialkyldiureas” (Bioorg Med Chem, 2008)
Active and inactive are the calls of the source. The calls are words filed in the database; no cut-off is given here.

Assays:
[1] = system: HCT-116; assay: Cell cycle arrest in human HCT116 cells assessed as accumulation at G2/M phase at 27 uM after 48 hrs; assay type: functional
Summary of the method: (§1)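 Cells seeded at 8 · 10^5 per 60 mm dish, allowed to settle 24 h (37 °C, 5% CO2), then exposed to the drug for 24 or 48 h. Adherent plus floating cells (5 · 10^5) were fixed in cold 70% ethanol at −20 °C overnight, treated with RNase A (100 µg/mL) and stained with propidium iodide (20 µg/mL) in Vindelov's solution for 30 min at RT. Flow cytometry used 488 nm excitation, FL-2 at 585 ± 21 nm, and histograms were modelled for G0/G1, S and G2/M fractions.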

[2] = system: DNA; assay: Binding affinity to calf thymus DNA at 5.5 uM by absorption titration; assay type: nucleic-acid assay; conditions: Bos taurus
Summary of the method: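 Compound (5.5 µM) in 0.01 M Tris, pH 7.4, 25 °C. UV–vis spectra recorded over ctDNA 0–35 µM bp in 5 µM steps, corrected for dilution. ctDNA concentration from A260, expressed in base pairs.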

[3] = system: DNA; assay: Binding affinity to calf thymus DNA at 4 uM by fluorescence spectrophotometric titration; assay type: nucleic-acid assay; conditions: Bos taurus
Summary of the method: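 ctDNA sonicated in TE buffer, concentration taken from A260 and given in base pairs. Compound (4 µM) in 0.01 M Tris, pH 7.4, 25 °C titrated with ctDNA (0–55 µM bp) until spectra stopped changing. Excitation 424 nm, slit widths 10 nm; binding constant derived from the change in emission.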

[4] = system: DNA; assay: Binding affinity to calf thymus DNA at 50 uM by circular dichroism spectrophotometric titration; assay type: nucleic-acid assay; conditions: Bos taurus
[5] = system: HeLa; assay: Cytotoxicity against human HeLa cells after 48 hrs by MTT assay; assay type: functional, cell-based
[6] = system: HeLa; assay: Cytotoxicity against human HeLa cells after 72 hrs by MTT assay; assay type: functional, cell-based
[7] = system: HCT-116; assay: Cytotoxicity against human HCT116 cells after 48 hrs by MTT assay; assay type: functional, cell-based; conditions: HCT-116, 48 h
[8] = system: HCT-116; assay: Cytotoxicity against human HCT116 cells after 72 hrs by MTT assay; assay type: functional, cell-based; conditions: Homo sapiens, HCT-116, 72 h
[9] = system: HeLa; assay: Antiproliferative activity against human HeLa cells assessed as increase of floating cells in total cell population at 64 uM after 24 hrs; assay type: functional
Summary of the method: (§2)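 Cells seeded (8 · 10^5 per 60 mm dish), allowed to settle 24 h at 37 °C, 5% CO2, then treated with a single concentration for 24 or 48 h. Adherent and floating cells counted by Coulter counter. Total cell number given as % of untreated control; floating cells as % of total cell number.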

[10] = system: HeLa; assay: Antiproliferative activity against human HeLa cells assessed as decrease in total cell population at 64 uM after 24 hrs; assay type: functional; set-up: scale not given: the % may be the effect or the level left; summary of the method: as §2
[11] = system: HeLa; assay: Antiproliferative activity against human HeLa cells assessed as increase of floating cells in total cell population at 64 uM after 48 hrs; assay type: functional; summary of the method: as §2
[12] = system: HeLa; assay: Antiproliferative activity against human HeLa cells assessed as decrease in total cell population at 64 uM after 48 hrs; assay type: functional; set-up: scale not given: the % may be the effect or the level left; summary of the method: as §2
[13] = system: HCT-116; assay: Antiproliferative activity against human HCT116 cells assessed as increase of floating cells in total cell population at 27 uM after 24 hrs; assay type: functional; summary of the method: as §2
[14] = system: HCT-116; assay: Antiproliferative activity against human HCT116 cells assessed as decrease in total cell population at 27 uM after 24 hrs; assay type: functional; set-up: scale not given: the % may be the effect or the level left; summary of the method: as §2
[15] = system: HCT-116; assay: Antiproliferative activity against human HCT116 cells assessed as increase of floating cells in total cell population at 27 uM after 48 hrs; assay type: functional; summary of the method: as §2
[16] = system: HCT-116; assay: Antiproliferative activity against human HCT116 cells assessed as decrease in total cell population at 27 uM after 48 hrs; assay type: functional; set-up: scale not given: the % may be the effect or the level left; summary of the method: as §2
[17] = system: HeLa; assay: Induction of apoptosis in human HeLa cells at 64 uM after 24 hrs; assay type: functional
Summary of the method: (§3)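 After 24 or 48 h of drug exposure, all cells were collected, combining trypsinised adherent cells with floating cells from the medium. Cells (1 × 10^6) were fixed in cold 70% ethanol overnight at −20 °C and stained with DAPI (10 µg/mL) for 30 min in the dark at RT. Under fluorescence microscopy, 300 cells per sample were scored, with condensed or fragmented nuclei counted as apoptotic.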

[18] = system: HeLa; assay: Induction of apoptosis in human HeLa cells at 64 uM after 48 hrs; assay type: functional; summary of the method: as §3
[19] = system: HCT-116; assay: Induction of apoptosis in human HCT116 cells at 27 uM after 24 hrs; assay type: functional; summary of the method: as §3
[20] = system: HCT-116; assay: Induction of apoptosis in human HCT116 cells at 27 uM after 48 hrs; assay type: functional; summary of the method: as §3
[21] = system: HeLa; assay: Cell cycle arrest in human HeLa cells assessed as accumulation at G0/G1 phase at 64 uM after 24 hrs; assay type: functional; summary of the method: as §1
[22] = system: HeLa; assay: Cell cycle arrest in human HeLa cells assessed as accumulation at G0/G1 phase at 64 uM after 48 hrs; assay type: functional; summary of the method: as §1
[23] = system: HCT-116; assay: Cell cycle arrest in human HCT116 cells assessed as accumulation at G0/G1 phase at 27 uM after 24 hrs; assay type: functional
Summary of the method: (§4)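 Adherent plus floating cells (5 · 10^5) collected 24 or 48 h after treatment, fixed in cold 70% ethanol at −20 °C overnight, washed in PBS. RNase A (100 µg/mL) and propidium iodide (20 µg/mL) in Vindelov's solution, 30 min at RT. Flow cytometry with 488 nm excitation, emission 585 ± 21 nm; % cells per cycle phase from DNA content histograms.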

[24] = system: HCT-116; assay: Cell cycle arrest in human HCT116 cells assessed as accumulation at G0/G1 phase at 27 uM after 48 hrs; assay type: functional; summary of the method: as §4
[25] = system: HeLa; assay: Cell cycle arrest in human HeLa cells assessed as accumulation at S phase at 64 uM after 24 hrs; assay type: functional; summary of the method: as §1
[26] = system: HeLa; assay: Cell cycle arrest in human HeLa cells assessed as accumulation at S phase at 64 uM after 48 hrs; assay type: functional; summary of the method: as §1
[27] = system: HCT-116; assay: Cell cycle arrest in human HCT116 cells assessed as accumulation at S phase at 27 uM after 24 hrs; assay type: functional; summary of the method: as §1
[28] = system: HCT-116; assay: Cell cycle arrest in human HCT116 cells assessed as accumulation at S phase at 27 uM after 48 hrs; assay type: functional; summary of the method: as §1
[29] = system: HeLa; assay: Cell cycle arrest in human HeLa cells assessed as accumulation at G2/M phase at 64 uM after 24 hrs; assay type: functional; summary of the method: as §1
[30] = system: HeLa; assay: Cell cycle arrest in human HeLa cells assessed as accumulation at G2/M phase at 64 uM after 48 hrs; assay type: functional; summary of the method: as §1
[31] = system: HCT-116; assay: Cell cycle arrest in human HCT116 cells assessed as accumulation at G2/M phase at 27 uM after 24 hrs; assay type: functional; summary of the method: as §1

- Activity [2]: Active
- K [3]: 4.2 ×10⁵ /M
- Activity [4]: Active
SMILES: CCNC(=O)Nc1ccc2cc3ccc(NC(=O)NCC)cc3nc2c1.Cl
- Activity [1]: 14.85%
- IC50 [5]: 63.9 µM
- IC50 [6]: 60 µM
- IC50 [7]: 27.6 µM
- IC50 [8]: 34.7 µM
- Activity [9]: 3.58%
- Activity [10]: 95.15%
- Activity [11]: 4.63%
- Activity [12]: 93.61%
- Activity [13]: 6.2%
- Activity [14]: 79.4%
- Activity [15]: 5.68%
- Activity [16]: 75.37%
- Activity [17]: 1.33%
- Activity [18]: 0.89%
- Activity [19]: 3.22%
- Activity [20]: 3.44%
- Activity [21]: 63.51%
- Activity [22]: 71.26%
- Activity [23]: 47.44%
- Activity [24]: 53.7%
- Activity [25]: 23.73%
- Activity [26]: 19.5%
- Activity [27]: 34.06%
- Activity [28]: 31.45%
- Activity [29]: 12.75%
- Activity [30]: 9.23%
- Activity [31]: 18.5%
